Results as given in ChEMBL document CHEMBL1149392, “PTP-1B inhibitors: cyclopenta[d][1,2]-oxazine derivatives” (Bioorg Med Chem Lett, 2006).

What was measured:
[1] = target: T1, Tyrosine-protein phosphatase non-receptor type 1 (Homo sapiens, UniProt P18031); assay: Inhibitory activity against recombinant human PTP1B
T1 sequence (P18031 whole entry): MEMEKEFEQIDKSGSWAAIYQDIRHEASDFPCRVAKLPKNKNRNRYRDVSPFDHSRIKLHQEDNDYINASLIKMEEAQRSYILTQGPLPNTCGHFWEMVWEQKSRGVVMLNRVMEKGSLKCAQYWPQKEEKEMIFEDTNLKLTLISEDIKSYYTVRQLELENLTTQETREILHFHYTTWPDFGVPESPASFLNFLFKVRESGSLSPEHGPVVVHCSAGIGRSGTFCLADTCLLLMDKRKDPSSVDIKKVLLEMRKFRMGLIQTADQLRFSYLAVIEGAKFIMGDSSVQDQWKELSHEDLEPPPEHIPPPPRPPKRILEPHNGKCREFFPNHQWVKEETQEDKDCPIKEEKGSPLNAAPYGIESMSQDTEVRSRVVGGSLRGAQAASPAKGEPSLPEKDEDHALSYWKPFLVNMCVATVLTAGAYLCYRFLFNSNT
How it was run: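 Recombinant human PTP-1B (0.1 μg) incubated with 20 μM fluorescein diphosphate and compound in 30 mM Tris, 75 mM NaCl, 0.67 mM EDTA, 1 mM DTT, pH 8.0, for 1 h at room temperature. Product fluorescein monophosphate read by fluorescence (ex 485 nm, em 538 nm). IC50 reported.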

[2] = target: T2, Tyrosine-protein phosphatase non-receptor type 1 (Homo sapiens) (UniProt P18031); assay: Inhibitory activity against recombinant human PTP1B at 10 uM
T2 sequence (whole entry): T1 sequence (P18031 whole entry)

[3] = target: T3, M-phase inducer phosphatase 2 (Homo sapiens, UniProt P30305); assay: Inhibitory activity against cdc25B phosphatase
T3 sequence (P30305 whole entry): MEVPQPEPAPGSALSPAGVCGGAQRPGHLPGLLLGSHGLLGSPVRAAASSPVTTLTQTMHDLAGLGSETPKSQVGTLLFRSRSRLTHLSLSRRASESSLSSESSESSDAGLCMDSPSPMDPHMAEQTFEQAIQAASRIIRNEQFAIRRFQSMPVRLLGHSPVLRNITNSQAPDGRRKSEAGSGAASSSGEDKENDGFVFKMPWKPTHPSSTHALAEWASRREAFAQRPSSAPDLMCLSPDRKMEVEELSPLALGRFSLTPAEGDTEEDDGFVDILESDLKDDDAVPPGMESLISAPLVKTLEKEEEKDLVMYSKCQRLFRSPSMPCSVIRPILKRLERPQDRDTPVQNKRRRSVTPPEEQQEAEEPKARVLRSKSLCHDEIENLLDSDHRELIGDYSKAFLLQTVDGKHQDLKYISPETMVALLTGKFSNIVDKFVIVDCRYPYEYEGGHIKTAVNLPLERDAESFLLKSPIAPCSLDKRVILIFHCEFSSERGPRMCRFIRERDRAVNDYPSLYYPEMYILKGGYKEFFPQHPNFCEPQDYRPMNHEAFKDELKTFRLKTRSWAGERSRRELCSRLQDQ
How it was run: (§1)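 Selectivity panel of nine phosphatases, each assayed with fluorescein diphosphate at the same concentration as in the PTP-1B assay (20 μM). IC50 values (μM) reported.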

[4] = target: Dual specificity protein phosphatase 3 (Homo sapiens, UniProt P51452); assay: Inhibitory activity against VH1-related phosphatase VHR; how it was run: as §1
Dual specificity protein phosphatase 3, sequence (P51452 whole entry): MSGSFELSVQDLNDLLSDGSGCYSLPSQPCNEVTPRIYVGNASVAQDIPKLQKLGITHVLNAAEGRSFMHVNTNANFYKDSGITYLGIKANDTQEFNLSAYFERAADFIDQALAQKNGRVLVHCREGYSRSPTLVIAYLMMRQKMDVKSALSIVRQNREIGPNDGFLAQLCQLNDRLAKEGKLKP

[5] = Inhibitory activity against protein phosphatase type 2A; how it was run: as §1

Structure (SMILES)	IC50 [1]	inhibition [2]	IC50 [3]	IC50 [4]	IC50 [5]
NCc1ccc(C(=O)c2ccc3c(-c4ccc(OCC(=O)O)cc4)nocc2-3)cc1	2.16 µM	97.2%	10 µM		
COc1ccc(C(=O)c2ccc3c(-c4ccc(OCC(=O)O)cc4)nocc2-3)cc1	0.8 µM	81.5%	16.1 µM	181 µM	> 10 µM
CCCCCCCCCCCCCCc1ccc(C(=O)c2ccc3c(-c4ccc(OCC(=O)O)cc4)nocc2-3)cc1	0.14 µM	101%	0.12 µM		
